Experimental data: ChEMBL document CHEMBL1138515, “Synthesis and biological characterization of B-ring amino analogues of potent benzothiadiazine hepatitis C virus polymerase inhibitors” (J Med Chem, 2009)

Columns and labels:
[1] = Clearance in Sprague-Dawley rat at 5 mg/kg, iv; format: ADME, organism-based; parameters: dose 5 mg/kg, route intravenous; details: in vivo
Outline: (§1)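 Overnight-fasted Sprague-Dawley rats (n = 3) received a single 5 mg/kg iv or oral dose in DMSO/PEG400 (1:9, v/v). Mean concentrations were fitted multiexponentially. AUC₀₋ₜ was calculated by linear trapezoidal rule and extrapolated to infinity using Cₜ divided by the terminal rate constant.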

[2] = Drug level in Sprague-Dawley rat liver at 5 mg/kg, po after 12 hrs; format: ADME, organism-based; parameters: dose 5 mg/kg, route oral; details: read-out: Drug uptake
Outline: (§2)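 Sprague-Dawley rats were given 5 mg/kg orally in DMSO/PEG400 (1:9, v/v). Separate animals were sampled for liver and plasma at 1, 6 and 12 h. Drug in liver (µg/g) and in plasma was measured by LC-MS, and liver/plasma ratios were taken at each time.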

[3] = Oral bioavailability in Sprague-Dawley rat at 5 mg/kg; format: ADME, organism-based; details: in vivo; outline: as §1
[4] = Drug level in Sprague-Dawley rat liver at 5 mg/kg, po after 1 hr; format: ADME, organism-based; parameters: dose 5 mg/kg, route oral; details: read-out: Drug uptake; outline: as §2
[5] = Ratio of drug level in liver to plasma of Sprague-Dawley rat at 5 mg/kg, po after 12 hrs; format: ADME, organism-based; parameters: dose 5 mg/kg, route oral; details: liver and plasma; outline: as §2
Genome polyprotein = Genome polyprotein (Hepatitis C virus genotype 1b (isolate Con1) (HCV), UniProt Q9WMX2); experiment: Inhibition of HCV1b Con1 NS5B assessed as [3H]UTP incorporation into RNA by scintillation counting
[6] = Drug level in Sprague-Dawley rat liver at 5 mg/kg, po after 6 hrs; format: ADME, organism-based; parameters: dose 5 mg/kg, route oral; details: read-out: Drug uptake; outline: as §2
[7] = Half life in Sprague-Dawley rat at 5 mg/kg, iv; format: ADME, organism-based; parameters: dose 5 mg/kg, route intravenous; details: in vivo; outline: as §1
[8] = Ratio of drug level in liver to plasma of Sprague-Dawley rat at 5 mg/kg, po after 6 hrs; format: ADME, organism-based; parameters: dose 5 mg/kg, route oral; details: liver and plasma; outline: as §2
[9] = AUC (0 to infinity) in Sprague-Dawley rat at 5 mg/kg, po; format: ADME, organism-based; parameters: time infinity, dose 5 mg/kg, route oral; details: plasma; outline: as §1
Hepatitis C virus [10] = experiment: Antiviral activity against HCV1b Con1 infected in human Huh7 cells assessed as inhibition viral subgenomic replication […]; format: functional, organism-based, Hepacivirus hominis; details: isolate Con1, Huh-7
Hepatitis C virus [11] = experiment: Antiviral activity against HCV1a H77 infected in human Huh7 cells assessed as inhibition viral subgenomic replication; format: functional, organism-based, Hepacivirus hominis; details: genotype 1a H77, Huh-7
Outline: (§3)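 Stable luciferase-reporter subgenomic replicon Huh-7 lines (1a H77; 1b Con1) were seeded at 5000 cells/well in DMEM with 5% FBS. The next day an eight-point half-log dilution series was added from DMSO stocks. After 3 days the cells were lysed, luciferin was added and luminescence was read. EC₅₀ came from percent inhibition of replication at each concentration.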

[12] = Cmax in Sprague-Dawley rat at 5 mg/kg, po; format: ADME, organism-based; parameters: dose 5 mg/kg, route oral; details: in vivo; outline: as §1
[13] = Inhibition of HCV1a H77 NS5B assessed as [3H]UTP incorporation into RNA by scintillation counting; parameters: species or system Hepatitis C virus (isolate H77)
Outline: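 Two-fold serial inhibitor dilutions were preincubated for 15 min at room temperature with NS5B (genotype 1a H77 or genotype 1b BK, 20-50 nM) in 20 mM Tris-Cl pH 7.4, 2 mM MnCl₂, 1 mM DTT, 1 mM EDTA and 60-125 µM GTP. Reactions were started with 20 µM CTP, 20 µM ATP, 1 µM ³H-UTP, 5 nM template RNA and RNase inhibitor, then run 2-4 h at room temperature.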

Hepatitis C virus [14] = experiment: Antiviral activity against HCV1b Con1 infected in human Huh7 cells assessed as inhibition viral subgenomic replication; format: functional, organism-based, Hepacivirus hominis; details: isolate Con1, Huh-7; outline: as §3
[15] = Ratio of drug level in liver to plasma of Sprague-Dawley rat at 5 mg/kg, po after 1 hr; format: ADME, organism-based; parameters: dose 5 mg/kg, route oral; details: liver and plasma; outline: as §2
Hepatitis C virus [16] = experiment: Antiviral activity against HCV1a H77 assessed as inhibition of viral replication by cell-based replicon assay; format: functional, organism-based, Hepacivirus hominis; details: genotype 1a H77; outline: as §3

Chain of Genome polyprotein (Q9WMX2 2420-3010 limits assumed): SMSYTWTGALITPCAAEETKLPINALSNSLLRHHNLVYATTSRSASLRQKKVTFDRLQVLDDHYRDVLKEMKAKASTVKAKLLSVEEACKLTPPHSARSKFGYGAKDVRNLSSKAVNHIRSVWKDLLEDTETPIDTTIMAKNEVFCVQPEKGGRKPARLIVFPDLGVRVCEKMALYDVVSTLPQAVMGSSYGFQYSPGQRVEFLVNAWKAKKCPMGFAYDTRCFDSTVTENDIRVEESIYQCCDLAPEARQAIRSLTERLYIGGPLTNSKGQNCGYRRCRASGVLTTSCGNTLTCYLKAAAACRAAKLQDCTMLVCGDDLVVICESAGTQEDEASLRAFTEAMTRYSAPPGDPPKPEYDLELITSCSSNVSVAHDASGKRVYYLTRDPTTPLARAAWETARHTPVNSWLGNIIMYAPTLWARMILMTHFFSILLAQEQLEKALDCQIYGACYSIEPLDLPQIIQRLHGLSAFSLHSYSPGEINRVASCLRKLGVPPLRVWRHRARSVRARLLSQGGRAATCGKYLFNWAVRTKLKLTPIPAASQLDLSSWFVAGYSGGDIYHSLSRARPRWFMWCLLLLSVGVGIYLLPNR

Row | clearance [1] | concentration at 12 h [2] | bioavailability [3] | concentration at 1 h [4] | Kp at 12 h [5] | IC50 (Genome polyprotein) | concentration at 6 h [6] | half-life [7] | Kp at 6 h [8] | AUC(0-inf) [9] | EC50 (Hepatitis C virus [10]) | EC50 (Hepatitis C virus [11]) | Cmax [12] | IC50 [13] | EC50 (Hepatitis C virus [14]) | Kp at 1 h [15] | EC50 (Hepatitis C virus [16]) | SMILES
1 | 25 mL/min/kg |  | 48% |  |  |  |  | 3.2 h |  | 1600 ng·h/mL |  |  | 400 ng/mL | 0.015 µM |  |  | 0.006 µM | COc1ccccc1CNC1(CCC(C)(C)C)C(=O)C(C2=NS(=O)(=O)c3cc(NS(C)(=O)=O)ccc3N2)=C(O)c2ccccc21 (configuration not stated)
2 | 23.3 mL/min/kg |  | 28.1% |  |  |  |  | 2.2 h |  | 1020 ng·h/mL |  |  | 180 ng/mL | 0.023 µM |  |  | 0.016 µM | CC(C)(C)CCC1(NCc2ccc3ccccc3c2)C(=O)C(C2=NS(=O)(=O)c3cc(NS(C)(=O)=O)ccc3N2)=C(O)c2ccccc21 (configuration not stated)
3 | 35.3 mL/min/kg |  | 0% |  |  |  |  | 0.3 h |  |  |  |  |  | 0.004 µM |  |  | 0.037 µM | CC(C)CC[C@@]1(N)C(=O)C(C2=NS(=O)(=O)c3cc(NS(C)(=O)=O)ccc3N2)=C(O)c2ccccc21
4 | 20 mL/min/kg |  | 8.9% |  |  |  |  | 2.2 h |  | 410 ng·h/mL |  |  | 80 ng/mL | 0.017 µM |  |  | 0.008 µM | CC(C)(C)CCC1(NCc2ccccc2N)C(=O)C(C2=NS(=O)(=O)c3cc(NS(C)(=O)=O)ccc3N2)=C(O)c2ccccc21 (configuration not stated)
5 | 19.3 mL/min/kg | 880 ng/g | 13.3% | 3590 ng/g | 3 | 0.016 µM | 2350 ng/g | 1.7 h | 6 | 600 ng·h/mL | 0.273 µM | 0.068 µM | 80 ng/mL | 0.01 µM | 0.015 µM | 12 | 0.016 µM | CC(C)CC[C@@]1(NCc2ccccc2)C(=O)C(C2=NS(=O)(=O)c3cc(NS(C)(=O)=O)ccc3N2)=C(O)c2ccccc21
6 | 13 mL/min/kg |  | 53.7% |  |  |  |  | 5 h |  | 3500 ng·h/mL |  |  | 460 ng/mL | 0.024 µM |  |  | 0.021 µM | Cc1cccc(C)c1CNC1(CCC(C)(C)C)C(=O)C(C2=NS(=O)(=O)c3cc(NS(C)(=O)=O)ccc3N2)=C(O)c2ccccc21 (configuration not stated)
7 | 28.3 mL/min/kg |  | 33.8% |  |  |  |  | 1 h |  | 1340 ng·h/mL |  |  | 150 ng/mL | 0.015 µM |  |  | 0.013 µM | Cc1cccc(CNC2(CCC(C)(C)C)C(=O)C(C3=NS(=O)(=O)c4cc(NS(C)(=O)=O)ccc4N3)=C(O)c3ccccc32)n1 (configuration not stated)

More lines, now with the values behind:

Row | SMILES | clearance [1] | concentration at 12 h [2] | bioavailability [3] | concentration at 1 h [4] | Kp at 12 h [5] | IC50 (Genome polyprotein) | concentration at 6 h [6] | half-life [7] | Kp at 6 h [8] | AUC(0-inf) [9] | EC50 (Hepatitis C virus [10]) | EC50 (Hepatitis C virus [11]) | Cmax [12] | IC50 [13] | EC50 (Hepatitis C virus [14]) | Kp at 1 h [15] | EC50 (Hepatitis C virus [16])
8 | Cc1cccc(C)c1CN[C@]1(CCC(C)(C)C)C(=O)C(C2=NS(=O)(=O)c3cc(NS(C)(=O)=O)ccc3N2)=C(O)c2ccccc21 | 11.7 mL/min/kg | 2110 ng/g | 55.9% | 5860 ng/g | 11 | 0.019 µM | 4360 ng/g | 3.1 h | 15 | 4210 ng·h/mL | 0.27 µM | 0.01 µM | 620 ng/mL | 0.016 µM | 0.006 µM | 12 | 
9 | COc1ccc(OC)c(CNC2(CCC(C)(C)C)C(=O)C(C3=NS(=O)(=O)c4cc(NS(C)(=O)=O)ccc4N3)=C(O)c3ccccc32)c1 (configuration not stated) |  |  |  |  |  |  |  |  |  |  |  |  |  | 0.01 µM |  |  | 0.015 µM
10 | Cc1ccc(CNC2(CCC(C)(C)C)C(=O)C(C3=NS(=O)(=O)c4cc(NS(C)(=O)=O)ccc4N3)=C(O)c3ccccc32)cn1 (configuration not stated) | 98.3 mL/min/kg |  | 0% |  |  |  |  | 0.5 h |  |  |  |  |  | 0.014 µM |  |  | 0.011 µM
11 | CON[C@]1(CCC(C)C)C(=O)C(C2=NS(=O)(=O)c3cc(NS(C)(=O)=O)ccc3N2)=C(O)c2ccccc21 | 45 mL/min/kg |  | 34.1% |  |  |  |  | 0.6 h |  | 350 ng·h/mL |  |  |  | 0.006 µM |  |  | 0.012 µM
12 | CONC1(CCC(C)C)C(=O)C(C2=NS(=O)(=O)c3cc(NS(C)(=O)=O)ccc3N2)=C(O)c2ccccc21 (configuration not stated) |  |  |  |  |  |  |  |  |  |  |  |  |  | 0.01 µM |  |  | 0.016 µM
13 | Cn1ccnc1CNC1(CCC(C)(C)C)C(=O)C(C2=NS(=O)(=O)c3cc(NS(C)(=O)=O)ccc3N2)=C(O)c2ccccc21 (configuration not stated) |  |  |  |  |  |  |  |  |  |  |  |  |  | 0.009 µM |  |  | 0.029 µM
14 | Cc1cc(CNC2(CCC(C)(C)C)C(=O)C(C3=NS(=O)(=O)c4cc(NS(C)(=O)=O)ccc4N3)=C(O)c3ccccc32)n(C)n1 (configuration not stated) |  |  |  |  |  |  |  |  |  |  |  |  |  | 0.005 µM |  |  | 0.015 µM
15 | CC(C)CC[C@@]1(NS(C)(=O)=O)C(=O)C(C2=NS(=O)(=O)c3cc(NS(C)(=O)=O)ccc3N2)=C(O)c2ccccc21 | 71.7 mL/min/kg |  | 0% |  |  |  |  | 0.2 h |  |  |  |  |  | 0.007 µM |  |  | 0.056 µM
